Source: article PMC6641930 (ACS Omega, 2017)
Several values for one entry are separate records, joined by “and”; a condition that tells them apart may be missing. Equal values may be shown once. Read-outs that look alike come from different tables or passages of the source.

Legend:
TTR fibrils [1] = target: T1, TTR fibrils (Homo sapiens, UniProt P02766); assay: Titration of TTR fibrils on a fixed probe concentration; format: binding
In short: (§1)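 Fibrils (0–20 μM, monomer basis) are titrated onto fixed probe: 1 μM, or 0.5 μM for Aβ1-42 fibrils. Buffers are pH 3.0 for TTR, insulin and lysozyme, and PBS pH 7.5 for Aβ1-42 (10 μM, 37 °C, 24 h quiescent). Samples equilibrate 30 min at room temperature. Excitation 330 nm, emission 350–700 nm. Kd comes from a one-site nonlinear fit with fixed Bmax correcting for unbound probe. SD is from two independent binding series.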

insulin fibrils [2] = target: T2, insulin fibrils (Bos taurus, UniProt P01317); assay: Titration of insulin fibrils on a fixed probe concentration; format: binding, Bovine
In short: as §1

lysozyme fibrils [3] = target: T3, lysozyme fibrils (Gallus gallus, UniProt P00698); assay: Titration of lysozyme fibrils on a fixed probe concentration; format: binding, chicken
In short: as §1

Aβ1-42 fibrils [4] = target: T4, Aβ1-42 fibrils (Homo sapiens, UniProt P05067); assay: Titration of Aβ1-42 fibrils on a fixed probe concentration; format: binding
In short: as §1

TTR fibrils [5] = target: T1, TTR fibrils; assay: Fluorescence emission of probe bound to TTR fibrils; format: binding; conditions: 5 μM fibrils + 1 μM probe; pH 3.0; excitation 330 nm
In short: (§2)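 Fibrils made from pH 3.0 (TTR: purified WT TTR in 50 mM NaAc/100 mM NaCl; bovine insulin or hen lysozyme: 200 μM in 25 mM HCl pH 1.6 at 65 °C, then dialysed into NaAc/NaCl pH 3.0). 1.0 μM probe from DMSO stock mixed with 5 μM fibrils (monomer basis) in HOAc/NaAc pH 3.0. Excitation 330 nm, emission 350–600 nm. Fold increase taken relative to free probe in buffer.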

insulin fibrils [6] = target: T2, insulin fibrils; assay: Fluorescence emission of probe bound to insulin fibrils; format: binding, Bovine; conditions: pH 3.0; for Int: fold increase in fluorescence intensity upon binding to insulin fibrils: 5 μM fibrils (monomer basis) + 1 μM probe, versus free probe; for λem2: emission maxima of probe bound to insulin fibrils: 5 μM fibrils + 1 μM probe, excitation 330 nm
In short: as §2

lysozyme fibrils [7] = target: T3, lysozyme fibrils; assay: Fluorescence emission of probe bound to lysozyme fibrils; format: binding, chicken; conditions: pH 3.0; for Int: fold increase in fluorescence intensity upon binding to lysozyme fibrils: 5 μM fibrils (monomer basis) + 1 μM probe, versus free probe; for λem2: emission maxima of probe bound to lysozyme fibrils: 5 μM fibrils + 1 μM probe, excitation 330 nm
In short: as §2

Aβ1-42 fibrils [8] = target: T4, Aβ1-42 fibrils; assay: Fluorescence emission of probe bound to Aβ1-42 fibrils; format: binding; conditions: PBS buffer pH 7.5; for Int: fold increase in fluorescence intensity upon binding to Aβ1-42 fibrils: 5 μM fibrils (monomer basis) + 1 μM probe, versus free probe; for λem2: emission maxima of probe bound to Aβ1-42 fibrils: 5 μM fibrils + 1 μM probe, excitation 330 nm
In short: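 Recombinant Aβ1-42 (extra N-terminal Met), solubilised in 6 M GuHCl and gel-filtered into PBS pH 7.5. […] Probe (1.0 μM, from DMSO stock) mixed with 5 μM fibrils or freshly dissolved monomer (monomer basis) in PBS pH 7.5. Emission spectra at 330 nm excitation, identical settings.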

native TTR [9] = target: T5, native TTR (Homo sapiens, UniProt P02766); assay: Fluorescence emission of probe with native TTR; format: binding; conditions: 5 μM native TTR + 1 μM probe; for emission peaks of probe bound to native TTR: excitation 330 nm; for fluorescence intensity increase upon binding to native TTR: versus probe in buffer
In short: (§3)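 Probe (1.0 μM final, from DMSO stock) is read free in buffer or with 5 μM native protein (monomer basis). Buffers are HOAc/NaAc pH 3.0 or PBS pH 7.5. Aβ1-42 is recombinant with an extra N-terminal Met, freshly gel-filtered monomer in PBS pH 7.5. Spectra are recorded at 330 nm excitation, 350–600 nm emission, with identical instrument settings.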

native Aβ1-42 = native Aβ1-42 (Homo sapiens, UniProt P05067); assay: Fluorescence emission of probe with freshly dissolved native Aβ1-42; format: binding; conditions: 5 μM native Aβ1-42 + 1 μM probe; PBS buffer
In short: as §3

[10] = UV-vis absorption and fluorescence spectra in methanol; format: physicochemical; conditions: for λmax (em): excitation 330 nm, [probe] = 20 μM; for ε: four concentrations
In short: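 Absorption is read in methanol in a 1 cm quartz cuvette at room temperature, at 20 μM and at four concentrations (50–5 μM, or 10–2 μM for one probe) for ε. Fluorescence of 20 μM probe in methanol uses 330 nm excitation, 350–600 nm emission and 1 nm resolution.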

Fluorescence lifetime = format: physicochemical; conditions: A: degassed methanol, [probe] = 5 μM; for τ1: excitation 337 nm
In short: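 TCSPC decays of 5 μM probe in argon-degassed methanol, excited at 337 nm and monitored at each emission maximum at room temperature. Instrument response is determined with a fibril solution. Decays are fitted to a sum of exponentials, with fit quality judged by χ2, residual distribution and residual autocorrelation. Average lifetime is calculated from amplitudes and lifetimes. Lifetime uncertainty is within 10%.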

Aβ1-42 fibrils [11] = target: T4, Aβ1-42 fibrils; assay: Fluorescence lifetime; conditions: for τavg (average fluorescence lifetime): B: bound to Aβ1-42 fibrils in PBS buffer pH 7.5, [probe] = 5 μM; for τavg (average fluorescence lifetime) / λem1 (emission wavelength of decay) / τ1: [fibrils] = 20 μM; for λem1 (emission wavelength of decay) / τ1: [probe] = 5 μM
In short: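 Time-correlated single photon counting on 5 μM probe with 20 μM Aβ1-42 fibrils (monomer basis) in PBS pH 7.5 at 25 °C, not degassed. Excitation 337 nm; decay recorded at the bound-probe emission maximum. Instrument response is measured with fibril solution. Multi-exponential fits are judged by χ2 and residuals. Uncertainty is within 10%.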

TTR fibrils [12] = target: T1, TTR fibrils; conditions: two separate binding events, cited from earlier work
native TTR [13] = target: T5, native TTR; assay: Saturation binding of native TTR to probe
[14] = Emission maximum of free probe in buffer; format: physicochemical; conditions: HOAc/NaOAc buffer pH 3.0 or PBS buffer pH 7.5
In short: as §3

[15] = B: bound to Aβ1-42 fibrils in PBS buffer

T2 sequence (P01317 25-54 limits assumed): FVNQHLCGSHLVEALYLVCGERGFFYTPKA
T2 sequence (P01317 85-105 limits assumed): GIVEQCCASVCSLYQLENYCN
T4 sequence (P05067 672-713): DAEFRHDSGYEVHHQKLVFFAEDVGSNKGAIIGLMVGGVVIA
Sequence of native Aβ1-42 (P05067 672-713): as above
T3 sequence (P00698 19-147): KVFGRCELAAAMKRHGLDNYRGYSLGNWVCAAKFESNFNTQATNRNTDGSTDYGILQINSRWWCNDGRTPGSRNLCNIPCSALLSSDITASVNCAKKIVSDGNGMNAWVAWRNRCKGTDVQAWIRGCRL

| Kd (TTR fibrils [1]) [nM] | Kd (insulin fibrils [2]) [nM] | Kd (lysozyme fibrils [3]) [nM] | Kd (Aβ1-42 fibrils [4]) [nM] | λem2: emission maxima of probe bound to TTR fibrils (TTR fibrils [5]) | Int: fold increase in fluorescence intensity upon binding to insulin fibrils (insulin fibrils [6]) [fold] | λem2: emission maxima of probe bound to insulin fibrils (insulin fibrils [6]) | Int: fold increase in fluorescence intensity upon binding to lysozyme fibrils (lysozyme fibrils [7]) [fold] | λem2: emission maxima of probe bound to lysozyme fibrils (lysozyme fibrils [7]) [nm] | Int: fold increase in fluorescence intensity upon binding to Aβ1-42 fibrils (Aβ1-42 fibrils [8]) [fold] | Stokes shift [10] [nm] | λmax (abs) [10] [nm] | λmax (em) [10] [nm] | ε [10] | α1 (normalized pre-exponential factor) (Fluorescence lifetime) | λem1 (emission wavelength of decay) (Fluorescence lifetime) [nm] | τavg (average fluorescence lifetime) (Fluorescence lifetime) [ns] | α1 (normalized pre-exponential factor) (Aβ1-42 fibrils [11]; [15]) | α2 (normalized pre-exponential factor) (Aβ1-42 fibrils [11]; [15]) | Compound | fluorescence / binding with freshly prepared native Aβ1-42 (native Aβ1-42) | further results |
| --- | --- | --- | --- | --- | --- | --- | --- | --- | --- | --- | --- | --- | --- | --- | --- | --- | --- | --- | --- | --- | --- |
| 7400 ± 500 | 3700 ± 600 | 2800 ± 400 | 1600 ± 100 | 451 nm and 475 nm | 91.4 | 451 nm and 471 nm | 37.5 | 451 | 10.3 | 148 | 335 | 483 | 27 070 L·M^–1 cm^–1 | 1 | 475 | 4.23 | 0.38 | 0.62 | Oc1ccc(/C=C/c2ccc3cc4ccccc4cc3c2)cc1O [Compound 4, (E)-4-(2-(anthracen-2-yl)vinyl)benzene-1,2-diol] | Neither 2, 4, or 5 fluoresced appreciably | emission peaks of probe bound to native TTR (native TTR [9]): 449 nm and 476 nm; fluorescence intensity increase upon binding to native TTR (native TTR [9]): about 6.1 fold; τ1 (Fluorescence lifetime): 4.23 ns; τ2 (Aβ1-42 fibrils [11]; [15]): 6.06 ns; τavg (average fluorescence lifetime) (Aβ1-42 fibrils [11]): 5.7 ns and 5.73 ns; λem1 (emission wavelength of decay) (Aβ1-42 fibrils [11]; [15]): 460 nm; τ1 (Aβ1-42 fibrils [11]; [15]): 0.64 ns |
| 12300 ± 1000 | 4500 ± 400 | 2900 ± 200 | 2200 ± 400 | 395 nm | 13.7 | 410 nm | 13.1 | 410 | 6.9 | 86 | 334 | 420 | 30 170 L·M^–1 cm^–1 | 1 | 415 | 0.52 | 0.54 | 0.46 | Oc1ccc(/C=C/c2ccc3ccccc3c2)cc1O [Compound 3, (E)-4-(2-(naphthalen-2-yl)vinyl)benzene-1,2-diol] | showed some binding | λem2: emission maxima of probe bound to Aβ1-42 fibrils (Aβ1-42 fibrils [8]): 408 nm; τ1 (Fluorescence lifetime): 0.52 ns; τ2 (Aβ1-42 fibrils [11]; [15]): 1.65 ns; τavg (average fluorescence lifetime) (Aβ1-42 fibrils [11]): 1.5 ns and 1.45 ns; λem1 (emission wavelength of decay) (Aβ1-42 fibrils [11]; [15]): 420 nm; τ1 (Aβ1-42 fibrils [11]; [15]): 0.23 ns; Kd (TTR fibrils [12]; read-out: Kd1, TTR fibrils (high-affinity binding site)): 70 nM; Kd (TTR fibrils [12]; read-out: Kd2, TTR fibrils): > 10000 nM |

| Compound | Kd (TTR fibrils [1]) [nM] | Kd (insulin fibrils [2]) [nM] | Kd (lysozyme fibrils [3]) [nM] | Kd (Aβ1-42 fibrils [4]) [nM] | λem2: emission maxima of probe bound to TTR fibrils (TTR fibrils [5]) | Int: fold increase in fluorescence intensity upon binding to insulin fibrils (insulin fibrils [6]) [fold] | λem2: emission maxima of probe bound to insulin fibrils (insulin fibrils [6]) | Int: fold increase in fluorescence intensity upon binding to lysozyme fibrils (lysozyme fibrils [7]) [fold] | λem2: emission maxima of probe bound to lysozyme fibrils (lysozyme fibrils [7]) [nm] | Int: fold increase in fluorescence intensity upon binding to Aβ1-42 fibrils (Aβ1-42 fibrils [8]) [fold] | Stokes shift [10] [nm] | λmax (abs) [10] [nm] | λmax (em) [10] [nm] | ε [10] | α1 (normalized pre-exponential factor) (Fluorescence lifetime) | λem1 (emission wavelength of decay) (Fluorescence lifetime) [nm] | τavg (average fluorescence lifetime) (Fluorescence lifetime) [ns] | α1 (normalized pre-exponential factor) (Aβ1-42 fibrils [11]; [15]) | α2 (normalized pre-exponential factor) (Aβ1-42 fibrils [11]; [15]) | fluorescence / binding with freshly prepared native Aβ1-42 (native Aβ1-42) | further results |
| --- | --- | --- | --- | --- | --- | --- | --- | --- | --- | --- | --- | --- | --- | --- | --- | --- | --- | --- | --- | --- | --- |
| Oc1ccc(/C=C/c2cc3ccc4cccc5ccc(c2)c3c45)cc1O [Compound 5, (E)-4-(2-(pyren-2-yl)vinyl)benzene-1,2-diol] | 6000 ± 300 | 2300 ± 400 | 1600 ± 300 | 1300 ± 100 | 420 nm and 445 nm and 475 nm | 23.2 | 420 nm and 445 nm and 475 nm | 8.9 | 420 | 11.1 | 78 | 337 | 415 | 47 668 L·M^–1 cm^–1 | 0.77 | 425 | 19.11 | 0.11 | 0.42 | Neither 2, 4, or 5 fluoresced appreciably | Kd (native TTR [13]): 200 ± 10 nM; λem2: emission maxima of probe bound to Aβ1-42 fibrils (Aβ1-42 fibrils [8]): ~421 nm; emission peaks of probe bound to native TTR (native TTR [9]): 420 nm and 445 nm and 475 nm; fluorescence intensity increase upon binding to native TTR (native TTR [9]): 15.8 fold; α2 (normalized pre-exponential factor) (Fluorescence lifetime): 0.23; τ2 (Fluorescence lifetime): 29.30 ns; α3 (normalized pre-exponential factor) (Aβ1-42 fibrils [11]; [15]): 0.47; τ2 (Aβ1-42 fibrils [11]; [15]): 8.89 ns; τ3 (Aβ1-42 fibrils [11]; [15]): 34.70 ns; τavg (average fluorescence lifetime) (Aβ1-42 fibrils [11]): 29.8 ns and 29.76 ns; λem1 (emission wavelength of decay) (Aβ1-42 fibrils [11]; [15]): 430 nm; τ1 (Aβ1-42 fibrils [11]; [15]): 0.83 ns; λem1: emission maxima of probes in buffer [14]: 420 nm |
